Test results published in ChEMBL document CHEMBL1128459, “Characterization of potent and selective antagonists at postsynaptic 5-HT1A receptors in a series of N4-substituted arylpiperazines” (J Med Chem, 1995).
pKi: −log10 of the molar value.

Experiments:
Rattus norvegicus [1] = species on record: Rattus norvegicus; assay: Maximum antagonist effect (% effect) expressed relative to 8-hydroxy-DPAT (100%); type: functional
Outline: (§1)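 In the rat rectal-temperature model (sc dosing, 8-OH-DPAT 0.16 mg/kg sc for antagonism), the maximal percentage of induced hypothermia (agonist) and of block of 8-OH-DPAT hypothermia (antagonist) was recorded. Each value is given with the dose at which it was reached.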

D(2) dopamine receptor [2] = biological target: T1, D(2) dopamine receptor (Rattus norvegicus, UniProt P61169); assay: In vitro binding affinity towards Dopamine receptor D2 in rat striatum was determined using [3H]spiperone as radioligand; type: tissue-based
Outline: (§2)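 Rat striatal membranes (1/300 wt/vol), no preincubation, in 50 mM Tris pH 7.4 with CaCl2, ascorbic acid, 5 mM KCl, 1 mM MgCl2 and 120 mM NaCl. Ligand 0.2 nM [3H]spiperone, with 100 nM ketanserin masking 5-HT2A sites; raclopride defined nonspecific binding. Incubation 30 min at 37 °C, then filtration. pKi derived from regression-based IC50.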

Rattus norvegicus [3] = species on record: Rattus norvegicus; assay: Maximum agonist effect (% effect) expressed relative to 8-hydroxy-DPAT (100%); type: functional; outline: as §1
[4] = biological target: D(2) dopamine receptor (Rattus norvegicus) (UniProt P61169)
Rattus norvegicus [5] = assay: Compound after subcutaneous administration was evaluated for antagonist activity against hypothermia induced by 8-hydroxy -DPAT in rat; type: functional; settings: sc, read-out: ID50 (the source's name)
Outline: (§3)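 Male Wistar rats (200-220 g) had rectal temperature taken, then received the test drug sc in distilled water (1.0 mL/kg). After 30 min they got 8-OH-DPAT 0.16 mg/kg sc, and temperature was remeasured 30 min later. Change from basal was scored.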

Rattus norvegicus [6] = assay: Minimum effective antagonist dose administered subcutaneously; type: functional; settings: sc, read-out: MED; outline: as §3
[7] = biological target: T2, Adrenergic receptor alpha-1 (Rattus norvegicus, UniProt P15823+P23944+P43140); assay: In vitro binding affinity towards Alpha-1 adrenergic receptor in rat cortex was determined using [3H]prazosin as radioligand
T2 sequence (P15823 whole entry): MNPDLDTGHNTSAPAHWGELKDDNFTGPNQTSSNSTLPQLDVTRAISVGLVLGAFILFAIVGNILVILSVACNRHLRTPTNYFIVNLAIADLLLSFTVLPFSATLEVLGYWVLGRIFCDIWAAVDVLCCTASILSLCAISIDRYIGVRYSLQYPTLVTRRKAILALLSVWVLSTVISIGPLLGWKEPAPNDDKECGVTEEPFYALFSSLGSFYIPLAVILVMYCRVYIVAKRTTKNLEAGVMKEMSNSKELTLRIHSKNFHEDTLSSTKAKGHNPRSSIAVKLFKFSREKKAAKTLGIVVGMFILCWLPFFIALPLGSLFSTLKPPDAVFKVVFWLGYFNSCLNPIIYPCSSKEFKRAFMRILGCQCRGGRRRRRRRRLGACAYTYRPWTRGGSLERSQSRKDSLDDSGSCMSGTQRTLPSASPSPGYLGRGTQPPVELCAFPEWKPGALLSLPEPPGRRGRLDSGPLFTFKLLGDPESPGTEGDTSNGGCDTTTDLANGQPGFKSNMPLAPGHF
T2 sequence (P23944 whole entry): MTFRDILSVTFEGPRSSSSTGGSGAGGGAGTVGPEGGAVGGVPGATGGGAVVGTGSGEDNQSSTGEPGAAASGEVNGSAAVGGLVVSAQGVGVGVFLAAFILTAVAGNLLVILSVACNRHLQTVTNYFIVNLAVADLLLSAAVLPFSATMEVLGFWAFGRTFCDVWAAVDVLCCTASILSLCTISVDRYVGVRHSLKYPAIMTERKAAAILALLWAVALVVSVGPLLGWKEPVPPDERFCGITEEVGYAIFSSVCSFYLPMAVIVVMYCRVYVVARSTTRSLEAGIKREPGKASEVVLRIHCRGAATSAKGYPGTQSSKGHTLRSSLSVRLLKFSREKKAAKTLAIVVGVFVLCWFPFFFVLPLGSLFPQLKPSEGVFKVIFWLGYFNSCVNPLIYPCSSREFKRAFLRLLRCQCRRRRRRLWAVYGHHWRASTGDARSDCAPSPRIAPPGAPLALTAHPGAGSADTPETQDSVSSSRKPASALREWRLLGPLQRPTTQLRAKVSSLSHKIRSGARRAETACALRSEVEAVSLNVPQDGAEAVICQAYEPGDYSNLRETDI
T2 sequence (P43140 whole entry): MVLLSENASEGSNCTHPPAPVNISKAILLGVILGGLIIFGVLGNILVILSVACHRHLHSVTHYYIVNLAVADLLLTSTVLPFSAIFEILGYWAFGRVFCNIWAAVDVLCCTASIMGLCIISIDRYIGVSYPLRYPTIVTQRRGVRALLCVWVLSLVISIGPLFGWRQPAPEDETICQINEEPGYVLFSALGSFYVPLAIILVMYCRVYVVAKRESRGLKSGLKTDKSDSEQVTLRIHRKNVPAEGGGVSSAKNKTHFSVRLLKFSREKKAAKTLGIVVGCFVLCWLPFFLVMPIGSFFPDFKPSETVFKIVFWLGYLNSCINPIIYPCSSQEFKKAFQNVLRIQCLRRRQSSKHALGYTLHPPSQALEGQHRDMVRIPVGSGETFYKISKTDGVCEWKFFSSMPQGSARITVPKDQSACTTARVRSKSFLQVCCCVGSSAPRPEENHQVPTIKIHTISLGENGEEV
Outline: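 Rat frontal cortex membranes (1/80 wt/vol), no preincubation, in 50 mM Tris pH 7.6 with 4 mM CaCl2 and 0.1% ascorbic acid. Ligand 0.2 nM [3H]prazosin, with phentolamine for nonspecific binding. Incubation 60 min at 25 °C, then filtration. IC50 obtained by regression and converted to pKi with radioligand Kd from saturation experiments.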

[8] = biological target: 5-hydroxytryptamine receptor 1B (Rattus norvegicus, UniProt P28564); assay: Binding affinity at 5-hydroxytryptamine 1B receptor
Outline: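 Rat frontal cortex membranes (1/40 wt/vol) were homogenized in 50 mM Tris pH 7.7 with pargyline, 4 mM CaCl2 and 0.1% ascorbic acid, then preincubated for 30 min at 37 °C. Labelled with 2.0 nM [3H]-5-HT, with 100 nM 8-OH-DPAT and 100 nM mesulergine masking 5-HT1A/5-HT2A sites; 5-CT defined nonspecific binding.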

[9] = biological target: Serotonin 1a (5-HT1a) receptor/Adrenergic receptor alpha-1 (Rattus norvegicus) (UniProt P15823+P23944+P43140+P19327); assay: Ki ratio measured as the Ki values of alpha-1 adrenergic receptor to that of 5-hydroxytryptamine 1A receptor; type: protein assay
Rattus norvegicus [10] = assay: Minimum effective agonist dose administered subcutaneously; type: functional; settings: sc, read-out: MED
Outline: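 Male Wistar rats (200-220 g) were given the test drug alone sc in water (1.0 mL/kg), with vehicle reinjected at 30 min. Rectal temperature change from basal was measured 60 min after the first injection. MED for hypothermia was set against vehicle by ANOVA with Dunnett's test, P < 0.05.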

[11] = Ratio of MED (agonist) to that of MED (antagonist) values.; type: functional
Outline: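 The MED for inducing hypothermia alone was divided by the MED for blocking 8-OH-DPAT (0.16 mg/kg sc) hypothermia. Both MEDs came from sc dosing in male Wistar rats and were tested against vehicle by ANOVA with Dunnett's test, P < 0.05.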

[12] = biological target: T3, 5-hydroxytryptamine receptor 1A (Rattus norvegicus, UniProt P19327); assay: Binding affinity at 5-hydroxytryptamine 1A receptor
T3 sequence (P19327 whole entry): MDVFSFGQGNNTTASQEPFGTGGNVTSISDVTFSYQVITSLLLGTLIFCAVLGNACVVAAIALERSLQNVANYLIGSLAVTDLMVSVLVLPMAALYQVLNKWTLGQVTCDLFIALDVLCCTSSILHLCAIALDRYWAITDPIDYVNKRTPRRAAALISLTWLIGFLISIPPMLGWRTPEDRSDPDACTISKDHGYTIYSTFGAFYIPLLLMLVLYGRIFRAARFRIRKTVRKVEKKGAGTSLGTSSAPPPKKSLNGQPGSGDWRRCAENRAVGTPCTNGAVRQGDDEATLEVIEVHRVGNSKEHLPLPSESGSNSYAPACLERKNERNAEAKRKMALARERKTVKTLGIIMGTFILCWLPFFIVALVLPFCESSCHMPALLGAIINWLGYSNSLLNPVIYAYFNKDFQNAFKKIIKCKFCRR
Outline: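 Rat hippocampal membranes (1/100 wt/vol) in 50 mM Tris pH 7.7 with 4 mM CaCl2, 0.1% ascorbic acid and pargyline. Membranes were spun at 25000g, preincubated 30 min at 37 °C and respun, then incubated with 0.4 nM [3H]-8-OH-DPAT for 30 min at 25 °C. 5-HT defined nonspecific binding, and samples were filtered on PEI-soaked GF/B. IC50 came from regression; pKi = −log[IC50/(1+[L]/Kd)].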

D(2) dopamine receptor [13] = biological target: T1, D(2) dopamine receptor; assay: In vitro binding affinity towards dopamine D2 receptor in rat striatum was determined using [3H]-spiperone as radioligand; type: tissue-based; outline: as §2
D(2) dopamine receptor [14] = biological target: T1, D(2) dopamine receptor; assay: In vitro binding affinity towards Dopamine receptor D2 in rat striatum was determined using [3H]-spiperone as radioligand; type: tissue-based; outline: as §2
[15] = biological target: 5-hydroxytryptamine receptor 1A (Rattus norvegicus) (UniProt P19327); assay: Ki ratio measured as the Ki values of dopamine receptor to that of 5-hydroxytryptamine 1A receptor
[16] = biological target: D(2) dopamine receptor (Rattus norvegicus) (UniProt P61169); assay: Inhibitory activity against methyl-phenidate-induced gnawing at dopamine receptor D2 in rat
Outline: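 Male Wistar rats (200-220 g) received the test drug sc in water (1.0 mL/kg), then methylphenidate 40.0 mg/kg ip 30 min later. Observation began 30 min after that. Gnawing bouts were counted in 10 s per minute (maximum 10) by a blinded observer.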

T1 sequence (P61169 whole entry): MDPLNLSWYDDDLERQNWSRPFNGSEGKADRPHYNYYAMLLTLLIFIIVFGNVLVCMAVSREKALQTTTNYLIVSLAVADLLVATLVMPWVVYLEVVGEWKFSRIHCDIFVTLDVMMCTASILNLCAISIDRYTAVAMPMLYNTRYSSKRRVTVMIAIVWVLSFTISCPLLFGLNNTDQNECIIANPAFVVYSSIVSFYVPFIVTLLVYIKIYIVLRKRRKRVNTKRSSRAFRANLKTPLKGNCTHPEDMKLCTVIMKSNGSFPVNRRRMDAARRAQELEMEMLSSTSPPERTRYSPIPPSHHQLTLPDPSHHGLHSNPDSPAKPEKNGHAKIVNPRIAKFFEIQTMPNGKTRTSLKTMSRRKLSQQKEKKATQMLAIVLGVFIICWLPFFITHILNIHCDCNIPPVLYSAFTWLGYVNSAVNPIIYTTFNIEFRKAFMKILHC
Chain of D(2) dopamine receptor (Rattus norvegicus) (P61169 whole entry): as above
Chain of 5-hydroxytryptamine receptor 1B (P28564 whole entry): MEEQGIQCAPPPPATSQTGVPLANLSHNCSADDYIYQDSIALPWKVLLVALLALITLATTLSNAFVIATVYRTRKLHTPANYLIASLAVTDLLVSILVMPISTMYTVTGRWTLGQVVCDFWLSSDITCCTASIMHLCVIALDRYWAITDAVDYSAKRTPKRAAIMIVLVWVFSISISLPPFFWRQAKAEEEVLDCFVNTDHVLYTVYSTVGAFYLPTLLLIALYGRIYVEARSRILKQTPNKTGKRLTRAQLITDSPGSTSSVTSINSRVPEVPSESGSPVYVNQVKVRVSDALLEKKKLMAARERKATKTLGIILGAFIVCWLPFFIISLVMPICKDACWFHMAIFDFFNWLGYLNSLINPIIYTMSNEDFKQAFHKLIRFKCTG

Row | SMILES | Max effect (Rattus norvegicus [1]) [%] | pKi (D(2) dopamine receptor [2]) | Max effect (Rattus norvegicus [3]) [%] | ID50 [4] [mg/kg] | ED50 (Rattus norvegicus [5]) [mg/kg] | minimal effective dose (Rattus norvegicus [6]) [mg/kg] | Log Ki [7] | pKi [8] | Ki ratio [9] | minimal effective dose (Rattus norvegicus [10]) [mg/kg] | Ratio [11] | pKi [12] | pKi (D(2) dopamine receptor [13]) | pKi (D(2) dopamine receptor [14]) | Ki ratio [15] | ID50 [16] [mg/kg]
1 | c1ccc2c(c1)CC(N1CCN(c3cccc4c3OCCCO4)CC1)C2 | 51 | 6.71 | 72 | > 40 | 5.18 | 5 | -6.68 | 5.85 | 55 | 10 | 2 | – | – | – | – | –
2 | COc1cc2c(cc1OC)C(CCN1CCN(c3cccc4c3OCCO4)CC1)CC2 (stereo unspecified) | 84 | – | 12 | 40 | 0.86 | 2.5 | -7.81 | 6.17 | 9.8 | > 40 | > 16 | 8.80 | 6.88 | – | – | –
3 | Clc1cccc2c1CC2CCN1CCN(c2cccc3c2OCCO3)CC1 (stereo unspecified) | 96 | – | 52 | > 40 | 1.13 | 1.25 | -7.19 | 6.15 | 28.8 | 40 | 32 | 8.65 | 7.22 | – | – | –
4 | c1ccc2c(c1)CCC2CN1CCN(c2cccc3c2OCCO3)CC1 (stereo unspecified) | 63 | – | 43 | > 40 | 1.32 | 0.63 | -7.75 | 6.70 | 18.6 | 10 | 15.8 | 8.76 | – | 7.38 | 43.6 | –
5 | c1ccc2c(c1)CC2CCCN1CCN(c2cccc3ccoc23)CC1 (stereo unspecified) | 47 | – | 46 | – | 2.5 | 2.5 | – | 5.85 | – | 10 | 4 | 8.55 | – | – | – | 40
6 | COc1ccccc1N1CCN(CCCCN2C(=O)c3ccccc3C2=O)CC1 [NAN-190] | 56 | 7.50 | 100 | 10 | 97 | 0.63 | – | – | – | 5 | – | – | – | – | – | –
7 | c1ccc2c(c1)CC2CCN1CCN(c2cccc3ccoc23)CC1 (stereo unspecified) | 91 | – | 21 | – | 1.12 | 1.25 | – | 5.82 | – | > 40 | > 32 | 8.85 | – | – | – | > 40
8 | c1ccc2c(c1)CC2CCCCN1CCN(c2cccc3c2OCCO3)CC1 (stereo unspecified) | 88 | 7.71 | 0 | > 40 | 1.43 | 5 | -7.56 | 6.20 | 17.8 | > 10 | > 2 | 8.89 | – | – | 12.5 | –
